Data published in ChEMBL document CHEMBL3046030, “Implementation of bio-fungicides and seed treatment in organic rice cv. KDML 105 farming” (2009).

Experiments:
Format in all cases: functional
Alternaria solani [1] = assay: Antifungal activity against Alternaria solani assessed as inhibition of spore germination at 0.5% after 24 hr by compound microscopy
Summary of the method: (§1)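 Spores were raised by growing the fungus 3 days at 25±2°C in aqueous PDA, rinsing the mycelium three times in distilled water, and holding it 2 more days. The suspension was adjusted to about 10^6 cfu/mL by hemacytometer and spread on slides carrying a thin PDA layer. An open watch glass held plant extract or essential oil (0.10–1.00% v/v), or sterile water as control. Slides were sealed in moist dishes for 24 h at 25±2°C. Encysted spores were counted at x100, and % inhibition was calculated against control.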

Curvularia [2] = assay: Antifungal activity against Curvularia sp. assessed as inhibition of spore germination at 0.10% after 24 hr by compound microscopy
Aspergillus niger [3] = assay: Antifungal activity against Aspergillus niger assessed as inhibition of spore germination at 0.5% after 24 hr by compound microscopy
Fusarium verticillioides [4] = assay: Antifungal activity against Fusarium verticillioides at 0.25%
Aspergillus niger [5] = assay: Antifungal activity against Aspergillus niger assessed as inhibition of spore germination at 0.25% after 24 hr by compound microscopy
Fusarium verticillioides [6] = assay: Antifungal activity against Fusarium verticillioides assessed as inhibition of spore germination at 0.10% after 24 hr by compound microscopy; summary of the method: as §1
Alternaria solani [7] = assay: Antifungal activity against Alternaria solani assessed as inhibition of spore germination at 1% after 24 hr by compound microscopy; summary of the method: as §1
Rhizoctonia solani [8] = assay: Antifungal activity against Rhizoctonia solani at 0.25%
Nigrospora [9] = assay: Antifungal activity against Nigrospora sp. at 0.25%
Aspergillus flavus [10] = assay: Antifungal activity against Aspergillus flavus assessed as inhibition of spore germination at 0.25% after 24 hr by compound microscopy
Aspergillus niger [11] = assay: Antifungal activity against Aspergillus niger assessed as inhibition of spore germination at 1% after 24 hr by compound microscopy
Rhizoctonia solani [12] = assay: Antifungal activity against Rhizoctonia solani assessed as inhibition of spore germination at 1% after 24 hr by compound microscopy
Summary of the method: (§2)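 R. solani grown 3 days at 25±2°C in aqueous PDA, rinsed three times with distilled water, then held 2 days to induce spores. Suspension set to about 10^6 cfu/mL by hemacytometer and spread on a thin PDA layer on slides. Watch glass held extract/oil (0.10–1.00% v/v) or sterile water control. Moist sealed chamber, 24 h, 25±2°C; encysted spores counted at x100; % inhibition versus control.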

Rhizoctonia solani [13] = assay: Antifungal activity against Rhizoctonia solani assessed as inhibition of spore germination at 0.25% after 24 hr by compound microscopy; summary of the method: as §2
Colletotrichum = assay: Antifungal activity against Colletotrichum sp. at 1%
Curvularia [14] = assay: Antifungal activity against Curvularia sp. at 0.25%
Aspergillus flavus [15] = assay: Antifungal activity against Aspergillus flavus at 0.25%
Bipolaris oryzae [16] = assay: Antifungal activity against Bipolaris oryzae at 0.25%
Aspergillus flavus [17] = assay: Antifungal activity against Aspergillus flavus assessed as inhibition of spore germination at 1% after 24 hr by compound microscopy
Curvularia [18] = assay: Antifungal activity against Curvularia sp. at 1%
Aspergillus flavus [19] = assay: Antifungal activity against Aspergillus flavus assessed as inhibition of spore germination at 0.5% after 24 hr by compound microscopy
Alternaria solani [20] = assay: Antifungal activity against Alternaria solani assessed as inhibition of spore germination at 0.25% after 24 hr by compound microscopy; summary of the method: as §1
Fusarium verticillioides [21] = assay: Antifungal activity against Fusarium verticillioides assessed as inhibition of spore germination at 0.25% after 24 hr by compound microscopy; summary of the method: as §1
Alternaria solani [22] = assay: Antifungal activity against Alternaria solani at 1%
Rhizoctonia solani [23] = assay: Antifungal activity against Rhizoctonia solani assessed as inhibition of spore germination at 0.5% after 24 hr by compound microscopy; summary of the method: as §2
Aspergillus flavus [24] = assay: Antifungal activity against Aspergillus flavus at 1%
Rhizoctonia solani [25] = assay: Antifungal activity against Rhizoctonia solani at 1%
Fusarium verticillioides [26] = assay: Antifungal activity against Fusarium verticillioides assessed as inhibition of spore germination at 1% after 24 hr by compound microscopy; summary of the method: as §1
Aspergillus niger [27] = assay: Antifungal activity against Aspergillus niger at 0.25%
Alternaria solani [28] = assay: Antifungal activity against Alternaria solani assessed as inhibition of spore germination at 0.10% after 24 hr by compound microscopy; summary of the method: as §1
Aspergillus flavus [29] = assay: Antifungal activity against Aspergillus flavus assessed as inhibition of spore germination at 0.10% after 24 hr by compound microscopy
Nigrospora [30] = assay: Antifungal activity against Nigrospora sp. at 1%
Aspergillus niger [31] = assay: Antifungal activity against Aspergillus niger at 1%
Fusarium verticillioides [32] = assay: Antifungal activity against Fusarium verticillioides assessed as inhibition of spore germination at 0.5% after 24 hr by compound microscopy; summary of the method: as §1
Fusarium verticillioides [33] = assay: Antifungal activity against Fusarium verticillioides at 1%
Alternaria solani [34] = assay: Antifungal activity against Alternaria solani at 0.25%
Aspergillus niger [35] = assay: Antifungal activity against Aspergillus niger assessed as inhibition of spore germination at 0.10% after 24 hr by compound microscopy
Curvularia [36] = assay: Antifungal activity against Curvularia sp. assessed as inhibition of spore germination at 0.5% after 24 hr by compound microscopy
Bipolaris oryzae [37] = assay: Antifungal activity against Bipolaris oryzae at 1%
Curvularia [38] = assay: Antifungal activity against Curvularia sp. assessed as inhibition of spore germination at 1% after 24 hr by compound microscopy
Rhizoctonia solani [39] = assay: Antifungal activity against Rhizoctonia solani assessed as inhibition of spore germination at 0.10% after 24 hr by compound microscopy; summary of the method: as §1
Curvularia [40] = assay: Antifungal activity against Curvularia sp. assessed as inhibition of spore germination at 0.25% after 24 hr by compound microscopy
Aspergillus flavus [41] = assay: Antifungal activity against Aspergillus flavus assessed as mycelial growth inhibition after 96 hr by agar overlay method
Summary of the method: (§3)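 Agar overlay method: plant extract or essential oil was mixed into PDA at 0.10, 0.25, 0.50 and 1.00% v/v. A 5 mm plug from a 7-day culture was placed upside down on each plate and incubated 96 h at 25±2°C. Colony diameter was compared with an untreated control as % inhibition = (C−T)/C×100, using four replicates averaged. IC50 was derived by regression of the concentration–response curve.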

Aspergillus niger [42] = assay: Antifungal activity against Aspergillus niger assessed as mycelial growth inhibition at 1% after 96 hr by agar overlay method; summary of the method: as §3
Fusarium verticillioides [43] = assay: Antifungal activity against Fusarium verticillioides assessed as mycelial growth inhibition after 96 hr by agar overlay method; summary of the method: as §3
Curvularia [44] = assay: Antifungal activity against Curvularia sp. assessed as mycelial growth inhibition after 96 hr by agar overlay method; summary of the method: as §3
Rhizoctonia solani [45] = assay: Antifungal activity against Rhizoctonia solani assessed as mycelial growth inhibition at 1% after 96 hr by agar overlay method
Summary of the method: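 PDA containing plant extract or essential oil (0.10–1.00% v/v) was used for the agar overlay. A 5 mm plug from a 7-day-old R. solani culture was placed upside down, then incubated 96 h at 25±2°C. Colony diameter was measured against a simultaneous untreated control, and inhibition was calculated as [(C−T)/C]×100. Four replicates were averaged.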

Aspergillus niger [46] = assay: Antifungal activity against Aspergillus niger assessed as mycelial growth inhibition after 96 hr by agar overlay method; summary of the method: as §3
Fusarium verticillioides [47] = assay: Antifungal activity against Fusarium verticillioides assessed as mycelial growth inhibition at 1% after 96 hr by agar overlay method; summary of the method: as §3
Alternaria solani [48] = assay: Antifungal activity against Alternaria solani assessed as mycelial growth inhibition at 1% after 96 hr by agar overlay method; summary of the method: as §3
Rhizoctonia solani [49] = assay: Antifungal activity against Rhizoctonia solani assessed as mycelial growth inhibition after 96 hr by agar overlay method
Summary of the method: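 Agar overlay on PDA with extract or oil at 0.10, 0.25, 0.50 and 1.00% v/v. A 5 mm plug from a 7-day R. solani culture was incubated 96 h at 25±2°C, colony diameter was measured, and % inhibition versus untreated control was calculated in four replicates. IC50 was derived by regression of % inhibition against concentration.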

Bipolaris oryzae [50] = assay: Antifungal activity against Bipolaris oryzae assessed as mycelial growth inhibition after 96 hr by agar overlay method; summary of the method: as §3
Aspergillus flavus [51] = assay: Antifungal activity against Aspergillus flavus assessed as mycelial growth inhibition at 1% after 96 hr by agar overlay method; summary of the method: as §3
Alternaria solani [52] = assay: Antifungal activity against Alternaria solani assessed as mycelial growth inhibition after 96 hr by agar overlay method; summary of the method: as §3
Nigrospora [53] = assay: Antifungal activity against Nigrospora sp. assessed as mycelial growth inhibition after 96 hr by agar overlay method; summary of the method: as §3
Nigrospora [54] = assay: Antifungal activity against Nigrospora sp. assessed as mycelial growth inhibition at 1% after 96 hr by agar overlay method; summary of the method: as §3
Bipolaris oryzae [55] = assay: Antifungal activity against Bipolaris oryzae assessed as mycelial growth inhibition at 1% after 96 hr by agar overlay method; summary of the method: as §3
Curvularia [56] = assay: Antifungal activity against Curvularia sp. assessed as mycelial growth inhibition at 1% after 96 hr by agar overlay method; summary of the method: as §3

Structure (SMILES): C=CCc1ccc(O)c(OC)c1 [EUGENOL]
- growth inhibition (GI) (Alternaria solani [1]): 65.68%
- growth inhibition (GI) (Curvularia [2]): 44.94%
- growth inhibition (GI) (Aspergillus niger [3]): 100%
- inhibition (INH) (Fusarium verticillioides [4]): 100%
- growth inhibition (GI) (Aspergillus niger [5]): 65.6%
- growth inhibition (GI) (Fusarium verticillioides [6]): 21.88%
- growth inhibition (GI) (Alternaria solani [7]): 100%
- inhibition (INH) (Rhizoctonia solani [8]): 100%
- inhibition (INH) (Nigrospora [9]): 50.04%
- growth inhibition (GI) (Aspergillus flavus [10]): 65.6%
- growth inhibition (GI) (Aspergillus niger [11]): 100%
- growth inhibition (GI) (Rhizoctonia solani [12]): 100%
- growth inhibition (GI) (Rhizoctonia solani [13]): 100%
- inhibition (INH) (Colletotrichum): 100%
- inhibition (INH) (Curvularia [14]): 50.04%
- inhibition (INH) (Aspergillus flavus [15]): 44.22%
- inhibition (INH) (Bipolaris oryzae [16]): 86.98%
- growth inhibition (GI) (Aspergillus flavus [17]): 100%
- inhibition (INH) (Curvularia [18]): 97.04%
- growth inhibition (GI) (Aspergillus flavus [19]): 100%
- growth inhibition (GI) (Alternaria solani [20]): 24.16%
- growth inhibition (GI) (Fusarium verticillioides [21]): 74.11%
- inhibition (INH) (Alternaria solani [22]): 100%
- growth inhibition (GI) (Rhizoctonia solani [23]): 100%
- inhibition (INH) (Aspergillus flavus [24]): 100%
- inhibition (INH) (Rhizoctonia solani [25]): 100%
- growth inhibition (GI) (Fusarium verticillioides [26]): 100%
- inhibition (INH) (Aspergillus niger [27]): 70.58%
- growth inhibition (GI) (Alternaria solani [28]): 14.41%
- growth inhibition (GI) (Aspergillus flavus [29]): 54%
- inhibition (INH) (Nigrospora [30]): 98.23%
- inhibition (INH) (Aspergillus niger [31]): 100%
- growth inhibition (GI) (Fusarium verticillioides [32]): 100%
- inhibition (INH) (Fusarium verticillioides [33]): 100%
- inhibition (INH) (Alternaria solani [34]): 100%
- growth inhibition (GI) (Aspergillus niger [35]): 37.59%
- growth inhibition (GI) (Curvularia [36]): 100%
- inhibition (INH) (Bipolaris oryzae [37]): 100%
- growth inhibition (GI) (Curvularia [38]): 100%
- growth inhibition (GI) (Rhizoctonia solani [39]): 93.53%
- growth inhibition (GI) (Curvularia [40]): 85.39%

Structure (SMILES): O=C1C2CC=CCC2C(=O)N1SC(Cl)(Cl)Cl (stereo unspecified) [CAPTAN]
- growth inhibition (GI) (Alternaria solani [1]): 100%
- growth inhibition (GI) (Curvularia [2]): 100%
- growth inhibition (GI) (Aspergillus niger [3]): 100%
- growth inhibition (GI) (Aspergillus flavus [41]): 8.13%
- growth inhibition (GI) (Aspergillus niger [42]): 13.95%
- growth inhibition (GI) (Aspergillus niger [5]): 100%
- growth inhibition (GI) (Fusarium verticillioides [43]): 12.28%
- growth inhibition (GI) (Fusarium verticillioides [6]): 100%
- growth inhibition (GI) (Alternaria solani [7]): 100%
- growth inhibition (GI) (Curvularia [44]): 8.45%
- growth inhibition (GI) (Rhizoctonia solani [45]): 17.06%
- growth inhibition (GI) (Aspergillus flavus [10]): 100%
- growth inhibition (GI) (Aspergillus niger [11]): 100%
- growth inhibition (GI) (Aspergillus niger [46]): 4.06%
- growth inhibition (GI) (Rhizoctonia solani [12]): 100%
- growth inhibition (GI) (Fusarium verticillioides [47]): 23.39%
- growth inhibition (GI) (Rhizoctonia solani [13]): 100%
- growth inhibition (GI) (Alternaria solani [48]): 2.63%
- growth inhibition (GI) (Rhizoctonia solani [49]): 13.78%
- growth inhibition (GI) (Bipolaris oryzae [50]): 1.11%
- growth inhibition (GI) (Aspergillus flavus [17]): 100%
- growth inhibition (GI) (Aspergillus flavus [19]): 100%
- growth inhibition (GI) (Alternaria solani [20]): 100%
- growth inhibition (GI) (Aspergillus flavus [51]): 18.02%
- growth inhibition (GI) (Fusarium verticillioides [21]): 100%
- growth inhibition (GI) (Alternaria solani [52]): 4.6%
- growth inhibition (GI) (Rhizoctonia solani [23]): 100%
- growth inhibition (GI) (Nigrospora [53]): 2.82%
- growth inhibition (GI) (Fusarium verticillioides [26]): 100%
- growth inhibition (GI) (Alternaria solani [28]): 100%
- growth inhibition (GI) (Aspergillus flavus [29]): 100%
- growth inhibition (GI) (Fusarium verticillioides [32]): 100%
- growth inhibition (GI) (Aspergillus niger [35]): 100%
- growth inhibition (GI) (Curvularia [36]): 100%
- growth inhibition (GI) (Curvularia [38]): 100%
- growth inhibition (GI) (Nigrospora [54]): 6.97%
- growth inhibition (GI) (Rhizoctonia solani [39]): 100%
- growth inhibition (GI) (Bipolaris oryzae [55]): 21.1%
- growth inhibition (GI) (Curvularia [56]): 9.15%
- growth inhibition (GI) (Curvularia [40]): 100%
